# Measurements taken from ChEMBL document CHEMBL1123478, “Synthesis and antineoplastic activity of bis[[[(alkylamino)carbonyl]oxy]methyl]-substituted 3-pyrrolines as prodrugs of tumor inhibitory pyrrole bis(carbamates)” (1986).
# What was measured:
# Mus musculus [1] = experiment: Body weight difference the relation of the test animal to control animal weight was calculated at the 50 mg/kg doses; format: functional
# Outline: (§1)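 P388 leukemia ascitic fluid implanted intraperitoneally into CD2F1 mice. Dosing was intraperitoneal, starting 24 h after inoculation, once daily for five doses, as a suspension in saline and Tween 80 made fresh each day. Some compounds were given in Klucel (hydroxypropylcellulose) or in saline/Tween/alcohol instead. Acute toxicity was checked on day 5 and the study was evaluated on day 30.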
# P388 [2] = experiment: Compound was tested for antitumor activity against P388 lymphocytic leukemia at the dose 25 mg/kg; format: functional, Mus musculus; outline: as §1
# Mus musculus [3] = experiment: Tumor cell population at the end of treatment relative to its size at the beginning of the treatment was calculated at the 25 mg/kg doses; format: functional; outline: as §1
# Mus musculus [4] = experiment: Tumor cell population at the end of treatment relative to its size at the beginning of the treatment was calculated at the 50 mg/kg doses; format: functional; outline: as §1
# Mus musculus [5] = experiment: Body weight difference the relation of the test animal to control animal weight was calculated at the 100 mg/kg doses; format: functional; outline: as §1
# Mus musculus [6] = experiment: Tumor cell population at the end of treatment relative to its size at the beginning of the treatment was calculated at the 12.5 mg/kg doses; format: functional; outline: as §1
# P388 [7] = experiment: Compound was tested for antitumor activity against P388 lymphocytic leukemia at the dose 12.5 mg/kg; format: functional, Mus musculus; outline: as §1
# Mus musculus [8] = experiment: Body weight difference the relation of the test animal to control animal weight was calculated at the 12.5 mg/kg doses; format: functional; outline: as §1
# P388 [9] = experiment: Compound was tested for antitumor activity against P388 lymphocytic leukemia at the dose 50 mg/kg; format: functional, Mus musculus; outline: as §1
# Mus musculus [10] = experiment: Body weight difference the relation of the test animal to control animal weight was calculated at the 25 mg/kg doses; format: functional; outline: as §1
# Mus musculus [11] = experiment: Tumor cell population at the end of treatment relative to its size at the beginning of the treatment was calculated at the 100 mg/kg doses; format: functional; outline: as §1
# P388 [12] = experiment: Compound was tested for antitumor activity against P388 lymphocytic leukemia at the dose 100 mg/kg; format: functional, Mus musculus; outline: as §1
# [13] = Rate constants were calculated for the compound by linear regression analysis
# Mus musculus [14] = experiment: Body weight difference the relation of the test animal to control animal weight was calculated at the 120 mg/kg doses; format: functional; outline: as §1
# Mus musculus [15] = experiment: Body weight difference the relation of the test animal to control animal weight was calculated at the 480 mg/kg doses; format: functional; outline: as §1
# Mus musculus [16] = experiment: Tumor cell population at the end of treatment relative to its size at the beginning of the treatment was calculated at the 120 mg/kg doses; format: functional; outline: as §1
# P388 [17] = experiment: Compound was tested for antitumor activity against P388 lymphocytic leukemia at the dose 60 mg/kg; format: functional, Mus musculus; outline: as §1
# Mus musculus [18] = experiment: Body weight difference the relation of the test animal to control animal weight was calculated at the 60 mg/kg doses; format: functional; outline: as §1
# P388 [19] = experiment: Compound was tested for antitumor activity against P388 lymphocytic leukemia at the dose 240 mg/kg; format: functional, Mus musculus; outline: as §1
# P388 [20] = experiment: Compound was tested for antitumor activity against P388 lymphocytic leukemia at the dose 120 mg/kg; format: functional, Mus musculus; outline: as §1
# Mus musculus [21] = experiment: Tumor cell population at the end of treatment relative to its size at the beginning of the treatment was calculated at the 240 mg/kg doses; format: functional; outline: as §1
# Mus musculus [22] = experiment: Body weight difference the relation of the test animal to control animal weight was calculated at the 240 mg/kg doses; format: functional; outline: as §1
# P388 [23] = experiment: Compound was tested for antitumor activity against P388 lymphocytic leukemia at the dose 480 mg/kg; format: functional, Mus musculus; outline: as §1
# Mus musculus [24] = experiment: Tumor cell population at the end of treatment relative to its size at the beginning of the treatment was calculated at the 480 mg/kg doses; format: functional; outline: as §1
# Mus musculus [25] = experiment: Tumor cell population at the end of treatment relative to its size at the beginning of the treatment was calculated at the 60 mg/kg doses; format: functional; outline: as §1
# Mus musculus [26] = experiment: Body weight difference the relation of the test animal to control animal weight was calculated at the 30 mg/kg doses; format: functional; outline: as §1
# Mus musculus [27] = experiment: Tumor cell population at the end of treatment relative to its size at the beginning of the treatment was calculated at the 7.5 mg/kg doses; format: functional; outline: as §1
# Mus musculus [28] = experiment: Tumor cell population at the end of treatment relative to its size at the beginning of the treatment was calculated at the 15 mg/kg doses; format: functional; outline: as §1
# P388 [29] = experiment: Compound was tested for antitumor activity against P388 lymphocytic leukemia at the dose 15 mg/kg; format: functional, Mus musculus; outline: as §1
# Mus musculus [30] = experiment: Body weight difference the relation of the test animal to control animal weight was calculated at the 15 mg/kg doses; format: functional; outline: as §1
# P388 [31] = experiment: Compound was tested for antitumor activity against P388 lymphocytic leukemia at the dose 7.5 mg/kg; format: functional, Mus musculus; outline: as §1
# Mus musculus [32] = experiment: Body weight difference the relation of the test animal to control animal weight was calculated at the 7.5 mg/kg doses; format: functional; outline: as §1
structure (smiles),measurement,setting,value
CNC(=O)OCC1=C(COC(=O)NC)[C@@H](c2ccccc2)N(C)[C@H]1c1ccccc1,BDW,Mus musculus [1],-1.7 g
same,T/C,P388 [2],136%
same,KE,Mus musculus [3],0
same,KE,Mus musculus [4],1.06
same,BDW,Mus musculus [5],-4.3 g
same,KE,Mus musculus [6],-1.16
same,T/C,P388 [7],116%
same,BDW,Mus musculus [8],-0.1 g
same,T/C,P388 [9],154%
same,BDW,Mus musculus [10],-1.4 g
CC(C)NC(=O)OCC1=C(COC(=O)NC(C)C)C(c2ccccc2)N(C)C1 (stereo not drawn),BDW,Mus musculus [1],-2 g
same,T/C,P388 [2],136%
same,KE,Mus musculus [3],0
same,KE,Mus musculus [4],0.53
same,KE,Mus musculus [11],5.18
same,BDW,Mus musculus [5],-2.2 g
same,KE,Mus musculus [6],0.84
same,T/C,P388 [7],121%
same,BDW,Mus musculus [8],0 g
same,T/C,P388 [9],145%
same,BDW,Mus musculus [10],-0.9 g
same,T/C,P388 [12],225%
Cc1c(COC(=O)NC(C)C)c(COC(=O)NC(C)C)c(-c2ccccc2)n1C,K',[13],1.68 abs/time
CC(C)NC(=O)OCc1cn2c(c1COC(=O)NC(C)C)-c1cc(Cl)c(Cl)cc1CC2,BDW,Mus musculus [14],-2.2 g
same,BDW,Mus musculus [15],-3.2 g
same,KE,Mus musculus [16],-0.68
same,T/C,P388 [17],86%
same,BDW,Mus musculus [18],-0.4 g
same,T/C,P388 [19],137%
same,K',[13],0.00154 abs/time
same,T/C,P388 [20],130%
same,KE,Mus musculus [21],0.1
same,BDW,Mus musculus [22],-2.3 g
same,T/C,P388 [23],185%
same,KE,Mus musculus [24],5.05
same,KE,Mus musculus [25],-1.54
CC(C)NC(=O)OCc1cn(C)c(-c2ccc(Cl)c(Cl)c2)c1COC(=O)NC(C)C,BDW,Mus musculus [14],-1.6 g
same,BDW,Mus musculus [15],-3.6 g
same,KE,Mus musculus [16],-0.39
same,T/C,P388 [17],117%
same,BDW,Mus musculus [18],-0.8 g
same,T/C,P388 [19],160%
same,K',[13],0.00605 abs/time
same,T/C,P388 [20],133%
same,KE,Mus musculus [21],2.43
same,BDW,Mus musculus [22],-2.7 g
same,T/C,P388 [23],169%
same,KE,Mus musculus [24],3.4
same,KE,Mus musculus [25],-1.15
COc1ccc2c(c1)CCn1cc(COC(=O)NC(C)C)c(COC(=O)NC(C)C)c1-2,BDW,Mus musculus [26],-3.1 g
same,KE,Mus musculus [27],0.16
same,KE,Mus musculus [28],-0.04
same,T/C,P388 [29],125%
same,BDW,Mus musculus [30],-3 g
same,T/C,P388 [31],175%
same,K',[13],0.449 abs/time
same,BDW,Mus musculus [32],-2.6 g
CC(C)NC(=O)OCC1=C(COC(=O)NC(C)C)C(c2ccc(Cl)c(Cl)c2)N(C)C1 (stereo not drawn),BDW,Mus musculus [14],-1.6 g
same,T/C,P388 [17],110%
same,BDW,Mus musculus [18],-1.3 g
same,T/C,P388 [19],119%
same,T/C,P388 [20],117%
same,BDW,Mus musculus [22],-2.5 g
